{"data": "Assay results of several laboratories", "target": "Phosphatidylinositol 4,5-bisphosphate 3-kinase catalytic subunit beta isoform (PIK3CB, Homo sapiens, UniProt P42338)", "note": "Compare with care: the assays were run in different laboratories."}
{"Compound": "O=C(Nc1c[nH]nc1C(=O)NC1CCNCC1)c1cc(F)cc(F)c1", "test": "binding, competition with immobilised ligand", "setting": "1 µM", "remaining binding": "100%"}
{"Compound": "Nc1c(C(=O)NCc2ccc(C(=O)NCCCC3CCCCC3)cc2)cnn1-c1ccccc1", "test": "cell-free assay, competition with immobilised ligand", "setting": "0.1 µM", "remaining binding": "100%"}
{"Compound": "CN(c1nccc(-c2cnn3ncccc23)n1)C1CC1", "test": "binding", "setting": "1 µM", "remaining binding": "100%"}
{"Compound": "O=C(c1ccc(Nc2ncc(Cl)c(-c3ccc(Cl)s3)n2)cc1)N1CCC(N2CCCC2)CC1", "test": "binding, competition with immobilised ligand", "setting": "1 µM", "remaining binding": "100%"}
{"Compound": "F[C@@H]1CCN(c2nccc(-c3cnn4ncccc34)n2)C1", "test": "binding", "setting": "1 µM", "remaining binding": "100%"}
{"Compound": "O=C(c1ccc(Nc2ncc(Cl)c(-c3cc4ccccc4s3)n2)cc1)N1CCC(N2CCCC2)CC1", "test": "binding, competition with immobilised ligand", "setting": "1 µM", "remaining binding": "100%"}
{"Compound": "CNC(=O)[C@@H]1CC[C@@H](n2c(-c3ccc4cnccc4c3)nc3ccc(C(=O)NCc4cccc(C(N)=O)c4)cc32)C1", "test": "binding, competition with immobilised ligand", "setting": "1 µM", "remaining binding": "100%"}
{"Compound": "CC1CCCN1c1nccc(-c2cnn3ncccc23)n1 (centres unmarked)", "test": "binding", "setting": "1 µM", "remaining binding": "100%"}
{"Compound": "CCN1CCN(Cc2ccc(C(=O)Nc3ccc(C)c(Oc4ccc5c(c4)CC(=O)N5)c3)cc2C(F)(F)F)CC1", "test": "binding, competition with immobilised ligand", "setting": "1 µM", "remaining binding": "100%"}
{"Compound": "FC(F)(F)Oc1cccc(-c2cnc3ccc(-c4ccncc4)nn23)c1", "test": "cell-free assay, competition with immobilised ligand", "setting": "5 µM", "remaining binding": "48%"}
{"Compound": "CN(c1ccnc(CNc2nc(Nc3ccc4c(c3)CC(=O)N4)ncc2C(F)(F)F)n1)S(C)(=O)=O", "test": "cell-free assay, competition with immobilised ligand", "setting": "1 µM", "remaining binding": "100%"}
{"Compound": "COc1cnc(Nc2cccc(S(N)(=O)=O)c2)nc1N1CCN(c2ccccc2)C(=O)C1", "test": "binding, competition with immobilised ligand", "setting": "1 µM", "remaining binding": "100%"}
{"Compound": "CS(=O)(=O)c1cc(C2(NC(=O)c3cncc4c3cnn4-c3ccc(F)cc3)CC2)ccn1", "test": "cell-free assay, competition with immobilised ligand", "setting": "1 µM", "remaining binding": "100%"}
{"Compound": "c1cnn2ncc(-c3ccnc(N4CCC45COC5)n3)c2c1", "test": "binding", "setting": "1 µM", "remaining binding": "62%"}
{"Compound": "CN(C)C(=O)Cn1cc(-c2nc(C3(c4ccc(-c5cnc(N)nc5)cc4)CC3)no2)cn1", "test": "cell-free assay, competition with immobilised ligand", "setting": "1 µM", "remaining binding": "96%"}
{"Compound": "C[C@H]1CCN(c2nccc(-c3cnn4ncccc34)n2)C1", "test": "binding", "setting": "1 µM", "remaining binding": "65%"}
{"Compound": "COc1cc(-c2cn(C3CCc4ccccc4N(CC(F)(F)F)C3=O)nn2)ccc1-n1ccc(C)n1 (centres unmarked)", "test": "cell-free assay, competition with immobilised ligand", "setting": "1 µM", "remaining binding": "100%"}
{"Compound": "N[C@@H]1CCN(c2nccc(-c3cnn4ncccc34)n2)C1", "test": "binding", "setting": "1 µM", "remaining binding": "100%"}
{"Compound": "O=C(NCCCN1CCOCC1)c1ccc(Nc2ncc(Cl)c(-c3ccc(Cl)s3)n2)cc1", "test": "binding, competition with immobilised ligand", "setting": "1 µM", "remaining binding": "99%"}
{"Compound": "Cc1cc(NC(=O)c2cccc(S(F)(F)(F)(F)F)c2)cc(-n2ccn3nc(-c4cccnc4)cc23)c1", "test": "cell-free assay, competition with immobilised ligand", "setting": "1 µM", "remaining binding": "100%"}
